Results pooled from the literature.
Lines come from different studies, so protocols differ.
Target: High affinity nerve growth factor receptor (NTRK1, Homo sapiens, UniProt P04629)
Observed: enzyme activity
Action: inhibitor

Compound	technique	concentration	inhibition [%]
CNC(=O)c1ccccc1Nc1cc(Nc2ccc(N3CCOCC3)cc2OC)ncc1C(F)(F)F	–	1 µM	> 50
CCN(CC)CCNC(=O)c1c(C)[nH]c(/C=C2\C(=O)Nc3ccc(F)cc32)c1C	–	0.3 µM	91
O=C(Nc1cccc(C(=O)Nc2ccc3[nH]ncc3c2)c1)Nc1cccc(C(F)(F)F)c1	FRET	1 µM	67.4
CCCS(=O)(=O)Nc1ccc(F)c(C(=O)c2c[nH]c3ncc(-c4ccc(Cl)cc4)cc23)c1F	–	1 µM	< 10
Cc1ccc(Nc2nccc(N(C)c3ccc4c(C)n(C)nc4c3)n2)cc1S(N)(=O)=O	–	0.3 µM	16
CN(C)C1CCN(CC#Cc2nn(C3CCCC3)c3nc(NCc4ccccc4)ncc23)C1 (stereo not drawn)	FRET	10 µM	65
CNCc1ccc(-c2cc(-c3nc(-c4ccc(S(=O)(=O)C(C)C)cc4)cnc3N)on2)cc1	–	0.4 µM	13
COc1cc2ncnc(Nc3ccc(Oc4ccccc4)cc3C)c2cc1OC	–	1 µM	9
CNC(=O)c1cc2c(Oc3ccc(NC(=O)C4(C(=O)Nc5ccc(F)cc5)CC4)cc3)ccnc2cc1OC	radiometric	1 µM	99
CN1CCN(CC(=O)Nc2cccc(C(=O)Nc3ccc4[nH]ncc4c3)c2)CC1	FRET	1 µM	14.1
CNC(=O)c1cc(Oc2ccc(NC(=O)Nc3ccc(Cl)c(C(F)(F)F)c3)cc2)ccn1	–	10 µM	98
O=C(Nc1ccc(OC(F)(F)F)cc1)Nc1cccc(C(=O)Nc2ccc3[nH]ncc3c2)c1	FRET	1 µM	69.2
CC/C(=N\NC(=O)NCc1cccc(O)c1)c1ccc(O)c(C)c1O	–	0.1 µM	3.3
O=C(Nc1ccc(Cl)cc1)Nc1cccc(C(=O)Nc2ccc3[nH]ncc3c2)c1	FRET	1 µM	55.3
COc1cc2nccc(Oc3ccc(NC(=O)c4c5n(n(-c6ccc(F)cc6)c4=O)CCCC5)cc3)c2cc1OC	–	0.1 µM	63
